The text below walks through data of ChEMBL document CHEMBL1149583, “Effects of oxygen-sulfur substitution on glycosaminoglycan-priming naphthoxylosides” (Bioorg Med Chem, 2007).

In one series the test system is T-24. Put plainly: Antiproliferative activity against human T24 cells after 96 hrs by crystal violet method. Type of series: functional. To be noted: T-24, 96 h, read-out: ED50 (the source's name). The method, boiled down:
(§1)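 Seeded at 3000 cells/well (T24) or 5000 cells/well (HFL-1) in DMEM with insulin 10 ng/mL, transferrin 25 ng/mL and 10% FCS. After 4 h, moved to serum-free Ham's F-12 with insulin/transferrin for 24 h. Grown with 10 ng/mL EGF plus xyloside at 25–500 µM for 96 h total. Fixed in 1% glutaraldehyde, stained with 0.1% crystal violet, Triton-lysed, read at A600. ED50 taken relative to untreated controls.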

The test system of series [1] is CHO. Description: Antiproliferative activity against […] CHO cells. It is filed as cell-based, Cricetulus griseus. The following applies: chinese hamster.
Series [2] concerns CHO. Description: Antiproliferative activity against heparan sulfate deficient […] CHO cells. It is filed as cell-based, Cricetulus griseus. To be noted: chinese hamster.
A short description of series [3]: Antiproliferative activity against human HFL1 cells after 96 hrs by crystal violet method. Type of series: cell-based. To be noted: read-out: ED50. The method, boiled down: as §1

Take `Oc1ccc2cc(O[C@@H]3OC[C@@H](O)[C@H](O)[C@H]3O)ccc2c1`: the EC50 in the series on T-24 worked out at 50 µM. For the same compound, the values for the Activity result in the series with CHO [1] and with CHO [2] were “Toxic” and “Not Active”, respectively.

Consider `O[C@@H]1[C@@H](O)[C@H](Oc2ccc(S)c3ccccc23)OC[C@H]1O`, for which, in series [3], the GI50 at 96 h turned out to be 70 µM. For the same compound, the EC50 in the series on T-24 came to 55 µM.

For `O[C@@H]1[C@@H](O)[C@H](Oc2cccc3cccc(S)c23)OC[C@H]1O`, the GI50 at 96 h in series [3] is 60 µM. For the same compound, the EC50 in the series on T-24 was determined as 45 µM.

Regarding `O[C@@H]1[C@@H](O)[C@H](Oc2cc3ccccc3cc2S)OC[C@H]1O`, in series [3], the GI50 at 96 h turned out to be 60 µM. Besides, the EC50 in the series on T-24 is 145 µM.

Take `O[C@@H]1[C@@H](O)[C@H](Oc2ccc3ccc(S)cc3c2)OC[C@H]1O`: in series [3], the GI50 at 96 h is 100 µM. Further, in the series with T-24, the EC50 amounted to 360 µM.

As to `Oc1ccc(S[C@@H]2OC[C@@H](O)[C@H](O)[C@H]2O)c2ccccc12`, in series [3], the GI50 at 96 h is 130 µM. Further, in the series on T-24, the EC50 amounted to 160 µM.

Regarding `Oc1cccc2cccc(S[C@@H]3OC[C@@H](O)[C@H](O)[C@H]3O)c12`, the GI50 at 96 h in series [3] was found to be 120 µM. Further, the EC50 with T-24 is 225 µM.

As for `Oc1cc2ccccc2cc1S[C@@H]1OC[C@@H](O)[C@H](O)[C@H]1O`, the GI50 at 96 h in series [3] was 100 µM. Besides, in the series on T-24, the EC50 was 260 µM.

For `Oc1ccc2ccc(S[C@@H]3OC[C@@H](O)[C@H](O)[C@H]3O)cc2c1`, in series [3], the GI50 at 96 h was determined as 125 µM. The EC50 with T-24 is 230 µM.

With `CCCSc1cccc2c(O[C@@H]3OC[C@@H](O)[C@H](O)[C@H]3O)cccc12`, the GI50 at 96 h in series [3] turned out to be 20 µM. For the same compound, in the series on T-24, the EC50 was 40 µM.

In the case of `CCCSc1cccc2cccc(O[C@@H]3OC[C@@H](O)[C@H](O)[C@H]3O)c12`, the GI50 at 96 h in series [3] came out at 100 µM. Moreover, the EC50 in the series with T-24 was 155 µM.

As to `CCCSc1ccc2cc(O[C@@H]3OC[C@@H](O)[C@H](O)[C@H]3O)ccc2c1`, the GI50 at 96 h in series [3] is 30 µM. For the same compound, in the series on T-24, the EC50 worked out at 40 µM.

Turning to `CCCSc1ccc2ccc(O[C@@H]3OC[C@@H](O)[C@H](O)[C@H]3O)cc2c1`, the GI50 at 96 h in series [3] is 25 µM. Besides, the EC50 with T-24 turned out to be 60 µM.

As to `CCCSc1cc2ccccc2cc1O[C@@H]1OC[C@@H](O)[C@H](O)[C@H]1O`, the GI50 at 96 h in series [3] came to 30 µM. Besides, the EC50 in the series with T-24 worked out at 70 µM.

With `O[C@@H]1[C@@H](O)[C@H](Oc2cccc3c(S)cccc23)OC[C@H]1O`, the GI50 at 96 h in series [3] worked out at 60 µM. In addition, the EC50 with T-24 was found to be 110 µM.

Turning to `O[C@@H]1[C@@H](O)[C@H](Oc2ccc3cc(S)ccc3c2)OC[C@H]1O`, the GI50 at 96 h in series [3] came out at 60 µM. The EC50 in the series with T-24 turned out to be 135 µM.

With `Oc1cccc2c(S[C@@H]3OC[C@@H](O)[C@H](O)[C@H]3O)cccc12`, the GI50 at 96 h in series [3] was found to be 135 µM. Besides, in the series on T-24, the EC50 was found to be 320 µM.

As to `Oc1ccc2cc(S[C@@H]3OC[C@@H](O)[C@H](O)[C@H]3O)ccc2c1`, the GI50 at 96 h in series [3] came out at 145 µM. Further, the EC50 in the series with T-24 came out at 355 µM.

`CCCSc1ccc(O[C@@H]2OC[C@@H](O)[C@H](O)[C@H]2O)c2ccccc12`: the GI50 at 96 h in series [3] came to 30 µM. Besides, the EC50 in the series on T-24 stood at 30 µM.
